Measured values reported in ChEMBL document CHEMBL4342468, “Evolution of a 4-Benzyloxy-benzylamino Chemotype to Provide Efficacious, Potent, and Isoform Selective PPARα Agonists as Leads for Retinal Disorders” (J Med Chem, 2020).

Tests used:
[1] = biological target: T1, Peroxisome proliferator-activated receptor alpha (Homo sapiens) (UniProt Q07869); test: Agonist activity at human PPARalpha expressed in nonhuman mammalian cells assessed as maximal increase in receptor transcriptional activity incubated for 22 to 24 hrs by luciferase reporter gene assay relative to GW590735; type: cell-based
T1 sequence (whole entry): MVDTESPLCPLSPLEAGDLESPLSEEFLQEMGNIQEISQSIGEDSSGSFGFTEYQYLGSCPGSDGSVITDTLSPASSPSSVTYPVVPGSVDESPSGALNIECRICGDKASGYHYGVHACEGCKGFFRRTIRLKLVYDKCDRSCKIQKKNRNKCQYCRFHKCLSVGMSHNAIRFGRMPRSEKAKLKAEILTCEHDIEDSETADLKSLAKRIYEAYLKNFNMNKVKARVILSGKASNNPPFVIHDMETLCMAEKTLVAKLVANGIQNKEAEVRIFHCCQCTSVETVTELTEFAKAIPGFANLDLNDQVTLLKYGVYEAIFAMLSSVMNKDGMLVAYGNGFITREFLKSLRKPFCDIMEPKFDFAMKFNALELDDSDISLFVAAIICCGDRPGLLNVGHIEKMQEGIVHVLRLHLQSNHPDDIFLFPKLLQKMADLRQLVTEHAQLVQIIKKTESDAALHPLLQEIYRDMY

[2] = biological target: T2, Peroxisome proliferator-activated receptor alpha (Homo sapiens, UniProt Q07869)
T2 sequence (Q07869 whole entry): T1 sequence (whole entry)

[3] = biological target: T3, Peroxisome proliferator-activated receptor gamma (Homo sapiens, UniProt P37231); test: Agonist activity at human PPARgamma expressed in nonhuman mammalian cells assessed as increase in receptor transcriptional activity incubated for 22 to 24 hrs by luciferase reporter gene assay; type: cell-based
T3 sequence (P37231 whole entry): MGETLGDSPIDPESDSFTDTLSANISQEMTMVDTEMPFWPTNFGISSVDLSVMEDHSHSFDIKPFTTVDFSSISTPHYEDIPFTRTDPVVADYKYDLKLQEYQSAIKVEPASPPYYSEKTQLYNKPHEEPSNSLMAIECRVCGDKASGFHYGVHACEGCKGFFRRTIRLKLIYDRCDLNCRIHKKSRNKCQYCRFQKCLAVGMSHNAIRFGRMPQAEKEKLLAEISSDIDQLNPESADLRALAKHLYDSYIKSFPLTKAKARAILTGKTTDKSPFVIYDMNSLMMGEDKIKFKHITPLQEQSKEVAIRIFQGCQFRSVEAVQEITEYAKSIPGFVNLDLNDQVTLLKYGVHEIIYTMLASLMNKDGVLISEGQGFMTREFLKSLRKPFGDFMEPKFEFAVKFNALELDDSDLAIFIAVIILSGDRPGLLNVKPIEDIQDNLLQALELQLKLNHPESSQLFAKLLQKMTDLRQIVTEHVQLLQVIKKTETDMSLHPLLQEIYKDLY
In short: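 Reporter cells (nonhuman mammalian, engineered PPAR receptor with luciferase linked to response promoter) pre-incubated 4–6 h at 37 °C, 5% CO2 in medium with 10% charcoal-stripped FBS. Medium replaced with compound-containing screening medium, 22–24 h at 37 °C, then luciferase detection reagent, luminescence read. Multi-point dose-response for EC50; mean ± SEM of at least two separate experiments in triplicate.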

[4] = biological target: T4, Peroxisome proliferator-activated receptor delta (Homo sapiens, UniProt Q03181); test: Agonist activity at human PPARdelta expressed in nonhuman mammalian cells assessed as increase in receptor transcriptional activity incubated for 22 to 24 hrs by luciferase reporter gene assay; type: cell-based
T4 sequence (Q03181 whole entry): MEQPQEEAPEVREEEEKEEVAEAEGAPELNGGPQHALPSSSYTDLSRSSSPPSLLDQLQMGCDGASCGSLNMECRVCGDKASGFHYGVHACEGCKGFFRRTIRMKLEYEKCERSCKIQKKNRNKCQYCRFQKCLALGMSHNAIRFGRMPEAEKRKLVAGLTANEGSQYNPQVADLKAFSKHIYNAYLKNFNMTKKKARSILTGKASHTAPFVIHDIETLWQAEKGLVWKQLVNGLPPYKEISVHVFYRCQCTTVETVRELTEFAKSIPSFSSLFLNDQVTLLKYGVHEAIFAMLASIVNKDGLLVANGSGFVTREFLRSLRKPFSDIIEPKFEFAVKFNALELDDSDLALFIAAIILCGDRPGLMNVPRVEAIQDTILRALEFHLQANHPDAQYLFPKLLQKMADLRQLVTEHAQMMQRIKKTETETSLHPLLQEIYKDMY

Homo sapiens [5] = species: Homo sapiens; test: Selectivity index, ratio of EC50 for human PPARgamma expressed in nonhuman mammalian cells to EC50 for human PPARalpha expressed in nonhuman mammalian cells measured after 22 to 24 hrs by luciferase reporter gene assay; type: cell-based
In short: (§1)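 Reporter cells (non-human mammalian) expressing human PPARα, γ or δ linked to a luciferase reporter were pre-incubated 4–6 h at 37 °C, 5% CO2 in medium with 10% charcoal-stripped FBS. SI = EC50(PPARγ or δ)/EC50(PPARα).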

Homo sapiens [6] = species: Homo sapiens; test: Selectivity index, ratio of EC50 for human PPARdelta expressed in nonhuman mammalian cells to EC50 for human PPARalpha expressed in nonhuman mammalian cells measured after 22 to 24 hrs by luciferase reporter gene assay; type: cell-based; in short: as §1
[7] = biological target: T1, Peroxisome proliferator-activated receptor alpha (Homo sapiens); test: Binding affinity to His-tagged PPARalpha LBD (unknown origin) expressed in Escherichia coli Rosetta (DE3) assessed as change in enthalpy at 25 degree C by isothermal titration calorimetry
[8] = biological target: T1, Peroxisome proliferator-activated receptor alpha (Homo sapiens); test: Binding affinity to His tagged PPARalpha LBD (unknown origin) expressed in Escherichia coli Rosetta (DE3) assessed as change in entropy at 25 degree C by isothermal titration calorimetry
Rattus norvegicus = test: Protection against STZ-induced diabetic retinopathy Brown Norway rat model assessed as reduction in vascular leakage by measuring retinal vascular permeability at 23 mg/kg, ip administered daily for 4 weeks starting at 2 weeks post STZ challenge measured per mg of total retinal protein by Evan blue dye based assay (reference value: 0.090 +/- 0.015 microg); type: functional
In short: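 Male Brown Norway rats aged 8 weeks (legend: 7–8 weeks) made diabetic with STZ 55 mg/kg i.p.; blood glucose >350 mg/dl at day 3. Starting 2 weeks after STZ, daily i.p. compound or same-volume vehicle for 4 weeks. Under ketamine/xylazine, Evans blue 30 mg/ml at 1 µl/g given i.v. via femoral vein and circulated 2 h. Perfusion with 1% paraformaldehyde in citrate buffer, pH 4.2, at 37°C. Retina extracted in formamide 18 h at 70°C, ultracentrifuged, A620 read. Dye amount from a standard curve, normalized to total protein. Groups compared by Student's t-test, mean ± SD.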

[9] = Toxicity in STZ-induced diabetic retinopathy Brown Norway rat model assessed as liver weight at 23 mg/kg, ip administered daily for 4 weeks starting at 2 weeks post STZ challenge relative to body weight (reference value: 4.36 +/- 0.37%); type: organism-based; settings: in vivo

Compound | fold change (FC) [1] | EC50 [2] [nM] | also measured
CN(Cc1ccc(OCc2ccc(F)cc2)cc1)c1cccc(C(=O)O)c1 | 1.7 | 900 | –
O=C(O)c1cc(F)cc(NCc2ccc(OCc3ccc(F)cc3)cc2)c1 | 1.1 | 580 | EC50 [3]: > 100000 nM; EC50 [4]: > 100000 nM; Ratio EC50 (Homo sapiens [5]): > 170; Ratio EC50 (Homo sapiens [6]): > 170
N#Cc1ccc(COc2ccc(CNc3cccc(C(=O)O)c3)cc2)cc1 | 1 | – | –
CC(C)(Oc1cccc(NCc2ccc(OCc3ccc(F)cc3)cc2)c1)C(=O)O | 2 | – | –
CC(C)(Oc1cccc(NCc2ccc(OCc3ccc(C(F)(F)F)cc3)cc2)c1)C(=O)O | 1.2 | – | –
CC(C)(Sc1cccc(NCc2ccc(OCc3ccc(F)cc3)cc2)c1)C(=O)O | 1.1 | – | –
O=C(O)c1cc(NCc2ccc(OCc3ccc(F)cc3)cc2)ccc1F | 1.2 | 1610 | –
O=C(O)c1ccc(NCc2ccc(OCc3ccc(F)cc3)cc2)cc1 | 0.4 | – | –
Cc1cc(CNc2cccc(C(=O)O)c2)ccc1OCc1ccc(I)cc1 | 1.5 | – | –
Cc1cc(CNc2cc(F)cc(C(=O)O)c2)ccc1OCc1ccc(F)cc1 | 1.5 | – | –
O=C(O)c1cccc(NCc2ccc(OCc3ccccc3F)cc2)c1 | 1 | – | –
Cc1ccc(C(=O)O)cc1NCc1ccc(OCc2ccc(F)cc2)cc1 | 0.3 | – | –
O=C(O)c1cccc(NCc2ccc(OCc3ccc(F)cc3)c(OCc3ccc(F)cc3)c2)c1 | 1.4 | 810 | –
C[C@@H](Oc1ccc(CNc2cccc(C(=O)O)c2)cc1)c1ccc(F)cc1 | 0.6 | 25600 | –
Cc1cc(CNc2cccc(C(=O)O)c2)ccc1OCc1cc(F)cc(F)c1 | 1.6 | – | –
Cc1cc(CNc2cccc(C(=O)O)c2)ccc1OCc1ccc(F)c(F)c1 | 1.6 | – | –
CC(C)(Oc1ccc(CNc2cccc(C(=O)O)c2)cc1)c1ccc(F)cc1 | 0.8 | 8520 | –
COc1ccc(COc2ccc(CNc3cccc(OC(C)(C)C(=O)O)c3)cc2)cc1 | 1.8 | – | –
Cc1cc(OCc2ccc(F)cc2)ccc1CNc1cccc(C(=O)O)c1 | 1.2 | 1450 | –
O=C(O)c1cccc(NCc2ccc(OCc3cc(F)cc(F)c3)cc2)c1 | 1.1 | – | –
CC(C)(Oc1ccc(NCc2ccc(OCc3ccc(F)cc3)cc2)cc1)C(=O)O | 1.8 | – | –
O=C(O)c1cc(Cl)cc(NCc2ccc(OCc3ccc(F)cc3)cc2)c1 | 1.1 | – | –
O=C(O)c1cccc(NCc2ccc(OCc3ccc(Cl)cc3)cc2)c1 | 1.5 | 830 | –
Fc1ccc(COc2ccc(CNc3cccc(-c4nnn[nH]4)c3)cc2)cc1 | 1.6 | – | –
O=C(O)c1cccc(NCc2ccc(OCCc3ccccc3)cc2)c1 | 0.9 | – | –

Compound | fold change (FC) [1] | EC50 [2] [nM] | also measured
O=C(O)c1cccc(NCc2ccc(OCc3ccc(Br)cc3)cc2)c1 | 1.3 | 970 | –
O=C(O)c1cccc(NCc2ccc(OCc3ccc(F)cc3)c(Cl)c2)c1 | 1.5 | – | –
O=C(O)c1cc(F)cc(NCc2ccc(OCc3ccc(F)cc3)c(Cl)c2)c1 | 1.8 | 52 | –
O=C(O)c1cc(Br)cc(NCc2ccc(OCc3ccc(F)cc3)cc2)c1 | 1.4 | 1120 | EC50 [3]: > 100000 nM; EC50 [4]: > 100000 nM; Ratio EC50 (Homo sapiens [5]): > 100; Ratio EC50 (Homo sapiens [6]): > 100
Cc1cc(CNc2cccc(C(=O)O)c2)ccc1OCc1ccc(Br)cc1 | 1.3 | – | –
O=C(O)c1cccc(NCc2ccc(OCc3cccc(F)c3)cc2)c1 | 1.2 | 1180 | –
CS(=O)(=O)Nc1cccc(NCc2ccc(OCc3ccc(F)cc3)cc2)c1 | 0.1 | – | –
Cc1cc(CNc2cccc(OC(C)(C)C(=O)O)c2)ccc1OCc1ccc(F)cc1 | 1.6 | – | –
O=C(O)c1cccc(NCc2ccc(OCc3ccc(F)cc3)cc2)c1 | 1.3 | – | EC50 [3]: > 100000 nM; EC50 [4]: > 100000 nM; deltaH [7]: -8.18 kcal/mol; -TdeltaS [8]: 0.98 kcal/mol
O=C(O)c1cccc(NCc2ccc(OCc3ccc(F)c(F)c3)cc2)c1 | 1.2 | 360 | –
C[C@H](Oc1ccc(CNc2cccc(C(=O)O)c2)cc1)c1ccc(F)cc1 | 1.6 | – | –
COc1ccc(CCOc2ccc(CNc3cccc(C(=O)O)c3)cc2)cc1 | 0.9 | – | –
O=C(O)c1cccc(NCc2ccc(OCc3ccc(F)cc3)c(F)c2)c1 | 1.7 | – | –
O=C(O)c1cccc(NCc2ccc(OCc3ccc(F)cc3F)cc2)c1 | 1.2 | 540 | EC50 [3]: > 100000 nM; EC50 [4]: > 100000 nM; Ratio EC50 (Homo sapiens [5]): > 175; Ratio EC50 (Homo sapiens [6]): > 175
Cc1cc(CNc2cccc(C(=O)O)c2)ccc1OCc1ccc(F)cc1F | 1.4 | – | –
CC(C)(Oc1ccc(C(=O)c2ccc(Cl)cc2)cc1)C(=O)O [FENOFIBRIC ACID] | – | – | Activity (Rattus norvegicus): 0.059 µg; Activity [9]: 5.79%
Cc1nc(-c2ccc(C(F)(F)F)cc2)sc1C(=O)NCc1ccc(OC(C)(C)C(=O)O)cc1 | 1 | – | deltaH [7]: -14.1 kcal/mol; -TdeltaS [8]: 4.9 kcal/mol
NS(=O)(=O)c1cccc(NCc2ccc(OCc3ccc(F)cc3)cc2)c1 | 0.1 | – | –
O=C(O)c1cccc(NCc2ccc(OCc3ccc(I)cc3)cc2)c1 | 1.1 | 1450 | –
O=C(O)c1cccc(NCc2ccc(OCc3ccc(F)cc3)cc2OCc2ccc(F)cc2)c1 | 1.2 | 930 | –
Cc1cc(CN(C)c2cccc(C(=O)O)c2)ccc1OCc1ccc(F)cc1 | 2.1 | 67 | –
O=C(NO)c1cccc(NCc2ccc(OCc3ccc(F)cc3)cc2)c1 | 0.6 | – | –
OB(O)c1cccc(NCc2ccc(OCc3ccc(F)cc3)cc2)c1 | 0.1 | – | –
O=C(O)c1cccc(NCc2ccc(OCc3ccc(C(F)(F)F)cc3)cc2)c1 | 0.9 | 960 | –
Cc1cc(CNc2cccc(C(=O)O)c2)ccc1OCc1ccc(Cl)cc1 | 1.2 | – | –
